{"source": "ChEMBL document CHEMBL1126051", "about": "“New thymidine triphosphate analogue inhibitors of human immunodeficiency virus-1 reverse transcriptase” (J Med Chem, 1992)", "target": "Human immunodeficiency virus type 1 reverse transcriptase (Human immunodeficiency virus 1, UniProt Q72547)", "experiment": "The compound was tested for the inhibition of human immunodeficiency virus-1 reverse transcriptase(HIV-1 RT).", "procedure,_shortened": "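Ki by kinetics: HIV-1 RT p66 at 60 ng/mL with 0.4 μM poly(rA)-oligo(dT), inhibitor, and [3H]TTP varied over 4-20 μM, in pH 8.0 Tris buffer with 6 mM MgCl2, 8 mM DTT, 80 mM KCl. Incubated 37 °C for 30 min, then EDTA quench. 3H incorporation counted on DE-81 paper; Ki taken from double-reciprocal plots.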"}
{"smiles": "Cc1cn([C@H]2C[C@@H](O)[C@@H](OP(=O)(O)NP(=O)(O)NP(=O)(O)O)O2)c(=O)[nH]c1=O", "values": [{"measurement": "Ki", "result": 19.1, "unit": "µM"}]}
{"smiles": "Cc1cn([C@H]2CC[C@@H](OP(=O)(O)NP(=O)(O)OP(=O)(O)O)O2)c(=O)[nH]c1=O", "values": [{"measurement": "Ki", "result": 15, "unit": "µM"}]}
{"smiles": "Cc1cn([C@H]2C[C@@H](N=[N+]=[N-])[C@@H](OP(=O)(O)NP(=O)(O)OP(=O)(O)O)O2)c(=O)[nH]c1=O", "values": [{"measurement": "Ki", "result": 22, "unit": "µM"}]}
